Assay outcomes (PubChem)
697 NFkB inh: inhibitors of the PMA/ionomycin-induced NF-kB reporter in 697 B cells; 697 B-cell NF-kB luciferase reporter, 16 h; inhibition, % at 4 µM; actives 0.33% (n = 330,000); AID 435022; in the data active = inhibition above about 35%
CHOP UPR activ: apoptotic UPR (CHOP) activation; CHO-CHOP luciferase reporter, luminescence; percent of tunicamycin response over DMSO baseline; actives 0.34% (n = 330,000); activation, % at 10 µM; AID 449763;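 active = at 10 µM dose, activation of 40% or more, normalized to positive control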;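 also: 100% = tunicamycin at 10 µg/mL and 0% = DMSO alone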
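System: CHO-CHOP luciferase reporter cell line; amount: 500 cells/well; buffer or medium: F12 medium containing 10% fetal bovine serum; incubation: 6 h compound exposure at 37 °C after overnight seeding; measured by: luciferase luminescence after 10 min with Steady-Glo reagent; evaluation: % reporter activation, DMSO baseline versus tunicamycin full activation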
CRFBP-R2 block: blocks CRF-induced signaling of the CRF-BP/CRF-R2 complex; HEK293 CRF-R2/CRF-BP, CRF-induced calcium fluorescence; inhibition, % at 11.8 µM; actives 0.59% (n = 350,000);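 active = inhibition of the ligand-induced calcium signal above about 50% at the single tested concentration, limit read from the data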
UPR XBP1 act: adaptive UPR (XBP1) activation; CHO-XBP1 luciferase reporter, IRE1-XBP1 UPR activation, luminescence; percent of tunicamycin response, DMSO as zero; activation, % at 20 µM; actives 0.33% (n = 330,000); AID 463104;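 active = versus positive control, 20 µM dose yields 30% or more activation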;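 also: 100% = tunicamycin at 10 µg/mL and 0% = DMSO only wells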
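Material: CHO-XBP1 cells stably carrying IRE1-XBP1-driven luciferase reporter / Amount: 1000 cells per well / Compound: 20 µM, 1% DMSO / Times: 6 h treatment, 37 °C / Detection: luciferase luminescence / Measure: % activation of reporter signal versus tunicamycin and DMSO controls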
Jurkat NFkB inh: inhibitors of the PMA/ionomycin-induced NF-kB reporter in Jurkat cells; PMA/ionomycin-induced NF-kB luciferase reporter, luminescence; inhibition, % at 4 µM; actives 0.53% (n = 330,000); in the data active = inhibition above about 50%
697 NFkB conf: inhibitors of the PMA/ionomycin-induced NF-kB reporter in 697 B cells, retest | shares compounds with 697 NFkB inh | 697 B-cell NF-kB luciferase, 16 h | actives 35% (n = 2,000) | AID 449746 | inhibition, % at 4 µM; in the data active = inhibition mostly above about 28%, no sharp cut-off; inactive = mostly below about 22%
Starred values were filed as active, the others as inactive; / = no result given. Shown are actives, neighbours in structure and some others; about 1.8% of the full set was active somewhere.

SMILES	697 NFkB inh	CHOP UPR activ	CRFBP-R2 block	UPR XBP1 act	Jurkat NFkB inh	697 NFkB conf
CCN(CC(=O)NC1CCCC1)S(=O)(=O)c1ccc(Br)cc1	-2	-1	-22	-4	-13	/
NS(=O)(=O)c1ccc(CNC(=O)CSc2nc3ccc(Cl)cc3[nH]2)cc1	2	-1	-1	-2	-5	/
O=C1N/C(=C\c2nc3ccccc3s2)c2ccccc21	-322	-4	/	-9	-107	-453
CC(C)c1ccc(/C=C2\SC(=S)N(CCC(=O)N3CCCCC3CCO)C2=O)cc1 (centres undefined)	70*	-8	-12	-10	6	71*
O=C(c1ccc2c(=O)n(-c3ccccc3)c(=S)[nH]c2c1)N1CCN(c2ccccc2)CC1	5	1	14	-4	17	/
O=C(N/C(=C\c1ccco1)C(=O)N1CCOCC1)c1ccccc1Cl	16	1	27	0	15	/
COc1ccccc1N(Cc1ccccc1)S(=O)(=O)c1cccc(C(=O)Nc2cc(C)ccn2)c1	-412	-3	8	-7	-94	-446
Cc1c(C2(O)CCCCC2)[nH]c2ccc(C(F)(F)F)cc12	-357	5	-29	1	-57	-175
COC(=O)Cc1cc(C)cc2c(=O)cc(-c3ccoc3)oc12	11	0	-8	1	9	/
Cn1c(=O)n(C)c2cc(NS(=O)(=O)c3ccccc3)ccc21	36*	2	-9	-2	-2	32*
Cc1ccc(C)c(S(=O)(=O)C(C#N)c2nc3ccccc3nc2N2CCCC2)c1 (centres undefined)	-4	2	9	2	-12	/
CCOC(=O)C(C)c1n[nH]c(=O)c2ccccc12 (centres undefined)	38*	0	2	0	-1	12
O=C(Nc1nc2ccc(Br)cc2s1)c1ccco1	-249	4	-11	-2	-90	/
O=S(=O)(Nc1nc2ccccc2nc1N1CCc2ccccc2C1)c1ccc(Br)cc1	/	/	-1	/	/	/
CC(C)N(c1ccccc1)c1ccc(NC(=O)CCl)cc1	35*	0	-16	-2	24	11
Cc1ccc2nc(NC(=O)c3ccc(Br)o3)sc2c1	-277	4	-16	-4	-103	-284
Nc1ccccc1SCC(=O)Nc1nc(-c2ccccc2)cs1	47*	4	6	-4	23	40*
COc1cc([C@@H]2c3cc4c(cc3[C@@H](O[C@@H]3O[C@@H]5CO[C@@H](C)O[C@H]5[C@H](O)[C@H]3O)[C@H]3COC(=O)[C@H]23)OCO4)cc(OC)c1O	-213	0	-14	-2	48	/
N#Cc1cccc(C(c2nnnn2C2CCCC2)N2CCC(Cc3ccccc3)CC2)c1 (centres undefined)	11	1	-8	-2	0	/
Cc1ccc(C(=O)OCC(=O)NNC(=O)COc2ccc(Cl)cc2)c(O)c1	12	1	16	-3	12	/
COc1ccc(/C=N\NC(=O)c2sccc2C)cc1Cn1nc(C)cc1C	39*	2	-6	1	3	44*
Cc1ccc(-c2nc(=O)[nH]c3ccc(Br)cc23)cc1	22	2	-3	1	-3	/
COc1ccc(/C=C\C(=O)O[C@@H]2C(O)C(O[C@@H]3OC(C)[C@H](O[C@@H]4OCC(O[C@H]5O[C@H](CO)[C@@H](O)C(O)C5O)C(O)C4O)C(O)C3O)[C@H](OC(=O)[C@]34CCC(C)(C)C[C@@H]3C3=CCC5[C@@]6(C)CC(O)C(O[C@@H]7OC(CO)C(O)[C@H](O)[C@H]7O)[C@@](C)(C(=O)O)C6CC[C@@]5(C)[C@]3(CO)CC4)O[C@H]2C)cc1 (some centres undefined)	49*	5	-49	21	29	44*
Cc1oc(-c2ccccc2Cl)nc1CSCC(=O)NC1CCCC1	3	2	-3	2	4	/
O=C(c1ccc2c(=O)n(-c3ccccc3)c(=S)[nH]c2c1)N1CCCCC1	38*	0	-1	-1	7	-28
SMILES	697 NFkB inh	CHOP UPR activ	CRFBP-R2 block	UPR XBP1 act	Jurkat NFkB inh	697 NFkB conf
COc1cc(-c2nc(C(=O)NCC3CCCO3)cc3c2[nH]c2ccccc23)cc(OC)c1OC (centres undefined)	36*	7	-10	4	-18	40*
COc1cccc(-c2nc(-c3ccccc3)no2)c1	-279	-2	-36	-2	-142	-270
COc1ccccc1CNC(=O)CN1C(=O)NC2(CCCCCC2)C1=O	16	-2	-2	0	-6	/
COC(=O)[C@@H]1C[C@@H](c2ccccc2)[C@H](C)C1(C)C	18	-1	-7	-2	7	/
N#CCc1nc(C(c2ccccc2)c2ccccc2)no1	5	1	-14	-2	-5	/
O=C(Nc1c(Cl)cc(Cl)cc1C(=O)NCc1cccnc1)c1ccc(Cl)cc1Cl	5	-1	19	-4	-6	/
CCn1c(=O)cc(SCC(=O)N2CCN(c3ccccc3OC)CC2)c2ccccc21	36*	-1	-4	1	-4	9
CCc1ccc(NC(=O)Nc2ccsc2C(=O)OC)cc1	-358	1	-2	-4	-32	-315
c1ccc(CCc2nc(-c3ccccc3)no2)cc1	-31	6	-28	2	-56	/
CC(C)[C@H](N)c1nnc(SCC(=O)c2ccc(Cl)cc2)o1	58*	3	-2	1	7	35*
Cc1cc(C)c(-c2csc(NC(=O)c3n[nH]c(=O)c4ccccc34)n2)c(C)c1	-333	3	1	-1	-14	-227
N#C/C(=C\c1ccc[nH]1)C(=O)Nc1ccccc1F	-42	5	-2	4	-54	/
Clc1ccc(-c2cn3cc(Cl)ccc3n2)cc1	-312	-3	8	-6	-104	-381
Cc1cc(C(=O)NCCc2ccc(Cl)cc2)c2ccccc2n1	15	-1	1	-5	6	/
Cc1cc(C)c(S(=O)(=O)NCc2ccncc2)c(C)c1	58*	1	-26	-4	46	41*
COc1ccc(NC(=O)C2CCCN2C(=O)OCc2ccccc2)c(OC)c1 (centres undefined)	36*	-1	3	-2	-12	18
CC1(C)C[C@@H]2C[C@@](C)(CN2C(=O)c2ccccc2)C1	0	0	-6	0	-4	/
C=CCN1CN(S(=O)(=O)c2cccc(Cl)c2)c2nc3ccccc3nc21	-25	2	3	1	-12	/
COc1cc(C(=O)Nc2cc(C)c(OCC(=O)N3CCOCC3)c(C)c2)cc(OC)c1OC	36*	2	9	2	5	32*
Nc1nc(Nc2ccccc2F)sc1C(=O)c1ccccc1	-260	5	-68	2	-58	-21
CCOC(=O)c1c(C)[nH]c(C(=O)OCC(=O)NC(C)(C)C)c1C	-4	0	4	-1	10	/
